Assay results as given in ChEMBL document CHEMBL1128739, “Structure-activity relationships in the 8-amino-6,7,8,9-tetrahydro-3H-benz[e]indole ring system. 2. Effects of 8-amino nitrogen substitution on serotonin receptor binding and pharmacology” (J Med Chem, 1995).
Active and inactive are the calls of the source. The calls are words filed in the database; no cut-off is given here.

Key:
[1] = molecular target: T1, 5-hydroxytryptamine receptor 1B (Homo sapiens, UniProt P28222); assay: In vitro binding affinity against cloned mammalian 5-hydroxytryptamine 1D receptor beta expressed in CHO cells, by using [3H]5-HT as radioligand; format: cell-based
T1 sequence (P28222 whole entry): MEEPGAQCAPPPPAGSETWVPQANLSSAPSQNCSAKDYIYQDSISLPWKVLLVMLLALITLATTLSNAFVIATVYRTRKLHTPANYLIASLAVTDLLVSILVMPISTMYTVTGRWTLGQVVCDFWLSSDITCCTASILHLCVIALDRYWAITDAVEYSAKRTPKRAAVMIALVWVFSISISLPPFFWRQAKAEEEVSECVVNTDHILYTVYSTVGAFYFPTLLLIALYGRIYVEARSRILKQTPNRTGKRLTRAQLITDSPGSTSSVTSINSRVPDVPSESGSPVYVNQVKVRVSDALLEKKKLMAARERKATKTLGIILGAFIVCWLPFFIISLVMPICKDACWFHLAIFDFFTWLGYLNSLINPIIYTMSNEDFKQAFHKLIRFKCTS
Method in brief: (§1)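 Membranes from CHO cells stably expressing the cloned receptor, made by mechanical disruption in ice-cold Tris/EDTA/EGTA pH 7.4 and differential centrifugation. [3H]serotonin at 1.7 nM in 50 mM Tris, 5 mM MgCl2, 0.1% ascorbic acid, pH 7.4. 11 drug concentrations in duplicate, 1 h at room temperature protected from light, then filtration. Excess serotonin defines nonspecific binding. One-site IC50 fit, Ki by Cheng-Prusoff.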

[2] = molecular target: 5-hydroxytryptamine receptor 1D (Homo sapiens, UniProt P28221); assay: In vitro binding affinity against cloned mammalian 5-hydroxytryptamine 1D receptor alpha expressed in CHO cells, by using [3H]5-HT as radioligand; format: cell-based
Chain of 5-hydroxytryptamine receptor 1D (P28221 whole entry): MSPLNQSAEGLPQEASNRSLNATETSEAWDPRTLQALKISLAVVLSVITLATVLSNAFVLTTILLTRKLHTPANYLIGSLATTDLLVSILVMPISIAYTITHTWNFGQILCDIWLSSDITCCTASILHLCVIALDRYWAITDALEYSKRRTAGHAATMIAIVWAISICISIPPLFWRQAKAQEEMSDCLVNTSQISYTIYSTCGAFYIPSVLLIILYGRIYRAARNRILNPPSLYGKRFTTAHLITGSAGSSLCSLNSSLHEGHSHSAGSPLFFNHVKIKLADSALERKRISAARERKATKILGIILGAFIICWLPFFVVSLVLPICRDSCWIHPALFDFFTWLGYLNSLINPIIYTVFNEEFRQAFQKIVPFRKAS
Method in brief: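 Competition binding on CHO-cell membranes (20-60 μg protein) in 50 mM Tris, 5 mM MgCl2, 0.1% ascorbic acid, pH 7.4. Nonspecific binding defined with excess serotonin. 11 drug concentrations, each in duplicate. Incubated 1 h at room temperature, protected from light, then filtered and scintillation counted. IC50 taken from a one-site fit; Ki by Cheng-Prusoff.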

[3] = molecular target: T2, D(2) dopamine receptor (Rattus norvegicus, UniProt P61169); assay: In vitro binding affinity against cloned mammalian Dopamine receptor D2 expressed in CHO cells using [3H]U-86170 as radioligand; format: cell-based; conditions: read-out: Ki
T2 sequence (P61169 whole entry): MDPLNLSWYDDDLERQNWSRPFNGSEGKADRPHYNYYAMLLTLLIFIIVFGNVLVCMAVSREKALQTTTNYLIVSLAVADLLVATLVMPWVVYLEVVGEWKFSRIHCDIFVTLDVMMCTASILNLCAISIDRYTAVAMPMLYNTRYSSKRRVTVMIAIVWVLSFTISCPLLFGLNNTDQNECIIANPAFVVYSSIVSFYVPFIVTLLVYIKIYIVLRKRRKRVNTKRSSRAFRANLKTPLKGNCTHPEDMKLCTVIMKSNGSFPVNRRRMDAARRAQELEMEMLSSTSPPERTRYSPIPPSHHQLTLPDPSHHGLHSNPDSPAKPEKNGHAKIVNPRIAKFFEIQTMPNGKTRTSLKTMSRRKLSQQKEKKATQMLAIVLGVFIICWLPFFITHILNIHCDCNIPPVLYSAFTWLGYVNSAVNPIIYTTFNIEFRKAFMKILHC
Method in brief: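 Membranes from CHO cells (20-60 μg protein) in 20 mM HEPES, 10 mM MgSO4, pH 7.4. Nonspecific binding defined with excess haloperidol. 11 concentrations, each in duplicate. Incubated 1 h at room temperature, then filtered and counted. IC50 from a one-site competition fit, converted to Ki by Cheng-Prusoff.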

[4] = molecular target: D(3) dopamine receptor (Rattus norvegicus, UniProt P19020); assay: In vitro binding affinity against cloned mammalian Dopamine receptor D3 expressed in CHO cells by, using [3H]-spiperone as radioligand; format: cell-based; conditions: read-out: Ki
Chain of D(3) dopamine receptor (P19020 whole entry): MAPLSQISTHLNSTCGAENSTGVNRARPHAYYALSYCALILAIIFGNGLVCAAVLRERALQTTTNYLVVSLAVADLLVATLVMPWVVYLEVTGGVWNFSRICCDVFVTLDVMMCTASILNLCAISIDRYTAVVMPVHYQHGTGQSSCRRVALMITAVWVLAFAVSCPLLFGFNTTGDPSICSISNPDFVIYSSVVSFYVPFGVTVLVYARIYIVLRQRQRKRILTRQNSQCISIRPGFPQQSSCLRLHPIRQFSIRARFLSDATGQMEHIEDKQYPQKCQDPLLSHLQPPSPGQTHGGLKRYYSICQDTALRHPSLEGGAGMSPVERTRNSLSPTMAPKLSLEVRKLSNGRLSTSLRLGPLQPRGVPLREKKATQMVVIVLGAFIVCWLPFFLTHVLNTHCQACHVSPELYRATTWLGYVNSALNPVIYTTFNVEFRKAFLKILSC

[5] = system: Rattus norvegicus; assay: (§2) The compound was tested in vivo for biochemical effect against the changes in different brain area levels of DOPA in reserpinized rat limbic system at dose 12.5 uM/kg; Partial effect; format: functional, organism-based
Method in brief: (§3)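 Male Sprague-Dawley rats (200-300 g) pretreated with reserpine 5 mg/kg sc 18 h before. Injection volume 5 mL/kg, test solutions at neutral pH. DOPA and 5-HTP in limbic system, striatum and hemispheres measured by HPLC with electrochemical detection. Dose-response curves from four to six dose levels (n = 4) per brain area.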

[6] = system: Rattus norvegicus; assay: In vivo changes in different brain area levels of 5-HTP in reserpinized rat corpus striatum.; format: functional
Method in brief: (§4)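 Male Sprague-Dawley rats (200-300 g) pretreated with reserpine 5 mg/kg sc 18 h before. Injection volume 5 mL/kg at neutral pH. Brain-region 5-HTP measured by HPLC with electrochemical detection. Dose-response curves used four to six doses, n = 4.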

[7] = system: Rattus norvegicus; assay: The compound was tested in vivo for biochemical effect against the changes in different brain area levels of DOPA in reserpinized rat hemispheres (mainly cortex)at dose 12.5 uM/kg; Inactive; format: functional, organism-based
[8] = system: Rattus norvegicus; assay: In vivo changes in different brain area levels of 5-HTP in reserpinized rat limbic system.; format: functional; method in brief: as §4
[9] = system: Rattus norvegicus; assay: In vivo for biochemical effect against brain area levels of 5-HTP in reserpinized rat hemispheres (mainly cortex).; format: functional; method in brief: as §3
[10] = system: Rattus norvegicus; assay: The compound was tested in vivo for biochemical effect against the changes in different brain area levels of DOPA in reserpinized rat corpus striatum at dose 12.5 uM/kg; Inactive; format: functional, organism-based; method in brief: as §3
[11] = molecular target: T1, 5-hydroxytryptamine receptor 1B; assay: The compound was tested in vitro for binding affinity against cloned mammalian 5-hydroxytryptamine 1D receptor beta expressed in CHO cells, by using [3H]5-HT as radioligand; format: cell-based; set-up: concentration or dose not given beside the values; conditions: concentration not given here; method in brief: as §1
[12] = molecular target: T2, D(2) dopamine receptor; assay: Binding affinity rat Dopamine receptor D2 expressed in CHO-K1 cells by [3H]U-86170 displacement.; format: cell-based
[13] = system: Rattus norvegicus; assay: The compound was tested in vivo for biochemical effect against the changes in different brain area levels of DOPA in reserpinized rat limbic system at dose 3.1 uM/kg; Inactive; format: functional, organism-based; method in brief: as §3
[14] = system: Rattus norvegicus; assay: The compound was tested in vivo for biochemical effect against the changes in different brain area levels of DOPA in reserpinized rat corpus striatum at dose 3.1 uM/kg; Inactive; format: functional, organism-based; method in brief: as §3
[15] = system: Rattus norvegicus; assay: The compound was tested in vivo for biochemical effect against the changes in different brain area levels of DOPA in reserpinized rat hemispheres (mainly cortex)at dose 3.1 uM/kg; Inactive; format: functional, organism-based; method in brief: as §3
[16] = system: Rattus norvegicus; assay: The compound was tested in vivo for biochemical effect against the changes in different brain area levels of DOPA in reserpinized rat corpus striatum; format: functional; method in brief: as §3
[17] = system: Rattus norvegicus; assay: The compound was tested in vivo for biochemical effect against the changes in different brain area levels of DOPA in reserpinized rat limbic system; format: functional
Method in brief: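 Rats (male Sprague-Dawley, 200-300 g) received reserpine 5 mg/kg sc 18 h before. Injections 5 mL/kg at neutral pH. DOPA accumulation measured by HPLC with electrochemical detection as an index of DA or NE synthesis rate. Four to six dose levels, n = 4. ED50 from a sigmoidal fit.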

[18] = system: Rattus norvegicus; assay: The compound was tested in vivo for biochemical effect against the changes in different brain area levels of DOPA in reserpinized rat hemispheres (mainly cortex)at dose 12.5 uM/kg; inactive; format: functional, organism-based; method in brief: as §3
[19] = system: Rattus norvegicus; assay: as §2; format: functional, organism-based; remark: listed apart in the source
[20] = system: Rattus norvegicus; assay: The compound was tested in vivo for biochemical effect against the changes in different brain area levels of DOPA in reserpinized rat corpus striatum at dose 12.5 uM/kg; Partial effect; format: functional, organism-based; method in brief: as §3

| Structure (SMILES) | Ki [1] | Ki [2] | Ki [3] | Ki [4] | Ki [12] | other results |
| --- | --- | --- | --- | --- | --- | --- |
| CCCN(CCCCN1C(=O)CC(C)(C)CC1=O)C1CCc2ccc3[nH]cc(C=O)c3c2C1 (stereo not given) | 0.115 µM | 0.0098 µM | 0.136 µM | 0.45 µM |  |  |
| CCCN(C)C1CCc2ccc3[nH]cc(C=O)c3c2C1 (stereo not given) | 0.109 µM | 0.016 µM | 0.151 µM | 0.258 µM |  |  |
| C=CCN(CCC)C1CCc2ccc3[nH]cc(C=O)c3c2C1 (stereo not given) | 0.049 µM |  | 0.059 µM | 0.13 µM |  | ED50 [5]: Weak activity; ED50 [6]: 0.16 µmol/kg; ED50 [7]: inactive; ED50 [8]: 0.19 µmol/kg; ED50 [9]: 0.19 µmol/kg; ED50 [10]: inactive |
| CCCN(C)C1CCc2ccc3[nH]ccc3c2C1 (stereo not given) |  | 0.17 µM |  | 0.113 µM | 0.033 µM | inhibition [11]: < 45% |
| CN(C)C1CCc2ccc3[nH]ccc3c2C1 (stereo not given) | 0.27 µM |  |  | 0.383 µM |  |  |
| CCCN(CCc1ccccc1)C1CCc2ccc3[nH]cc(C=O)c3c2C1 (stereo not given) | 0.056 µM | 0.0028 µM | 0.062 µM | 0.081 µM |  |  |
| CCCN(CC(C)C)[C@@H]1CCc2ccc3[nH]cc(C=O)c3c2C1 |  | 0.0065 µM | 0.028 µM | 0.1 µM |  |  |
| CCCNC1CCc2ccc3[nH]ccc3c2C1 (stereo not given) | 0.483 µM | 0.069 µM |  | 0.115 µM | 0.048 µM |  |
| CCCN(CCCCN1C(=O)CC(C)(C)CC1=O)[C@@H]1CCc2ccc3[nH]ccc3c2C1 |  |  |  |  | 0.0065 µM |  |
| CN(C)[C@@H]1CCc2ccc3[nH]ccc3c2C1 | 0.228 µM |  |  | 0.27 µM |  |  |
| CCCN(CCc1ccccc1)C1CCc2ccc3[nH]ccc3c2C1 (stereo not given) | 0.249 µM | 0.0074 µM | 0.0055 µM | 0.018 µM |  |  |
| CCCN(CC1CC1)C1CCc2ccc3[nH]cc(C=O)c3c2C1 (stereo not given) | 0.196 µM | 0.024 µM |  | 0.164 µM |  | ED50 [13]: inactive; ED50 [6]: 0.33 µmol/kg; ED50 [14]: inactive; ED50 [8]: 0.23 µmol/kg; ED50 [9]: 0.34 µmol/kg; ED50 [15]: inactive |
| O=Cc1c[nH]c2ccc3c(c12)CC(N1CCCCCC1)CC3 (stereo not given) |  |  | > 1 µM |  |  |  |
| CCCN(CCc1cccs1)C1CCc2ccc3[nH]ccc3c2C1 (stereo not given) |  | 0.013 µM |  | 0.0055 µM | 0.0055 µM | inhibition [11]: < 45% |
| CCCN(CCCOc1cccc(Cl)c1)C1CCc2ccc3[nH]ccc3c2C1 (stereo not given) | 0.243 µM | 0.013 µM |  | 0.02 µM | 0.015 µM |  |
| CCCN(CCCCN1C(=O)CC(C)(C)CC1=O)C1CCc2ccc3[nH]ccc3c2C1 (stereo not given) | 0.224 µM | 0.026 µM |  | 0.029 µM | 0.015 µM |  |
| CCCN(CCCc1ccccc1OC)C1CCc2ccc3[nH]cc(C=O)c3c2C1 (stereo not given) | 0.011 µM | 0.0034 µM | 0.014 µM | 0.084 µM |  |  |
| CCCN(CC1CC1)C1CCc2ccc3[nH]ccc3c2C1 (stereo not given) |  | 0.075 µM |  | 0.05 µM | 0.033 µM | inhibition [11]: < 45%; ED50 [6]: 0.11 µmol/kg; ED50 [16]: 1.4 µmol/kg; ED50 [8]: 0.11 µmol/kg; ED50 [17]: 1.18 µmol/kg; ED50 [9]: 0.18 µmol/kg; ED50 [18]: inactive |
| CCCN(CCCc1ccccc1)C1CCc2ccc3[nH]cc(C=O)c3c2C1 (stereo not given) | 0.011 µM | 0.002 µM | 0.013 µM | 0.042 µM |  |  |
| CCCN(CCc1cccs1)C1CCc2ccc3[nH]cc(C=O)c3c2C1 (stereo not given) | 0.046 µM | 0.002 µM | 0.025 µM | 0.048 µM |  | ED50 [19]: Weak activity; ED50 [6]: 0.044 µmol/kg; ED50 [20]: Weak activity; ED50 [7]: inactive; ED50 [8]: 0.082 µmol/kg; ED50 [9]: 0.11 µmol/kg |
| CCCN(CCC)CC1CCc2ccc3[nH]ccc3c2C1 (stereo not given) |  |  |  |  | > 1 µM |  |
| CCCNC1CCc2ccc3[nH]cc(C=O)c3c2C1 (stereo not given) | 0.227 µM | 0.027 µM | 0.06 µM |  |  |  |
| CCCN(CCCc1ccccc1OC)C1CCc2ccc3[nH]ccc3c2C1 (stereo not given) | 0.04 µM | 0.0025 µM |  | 0.01 µM | 0.0048 µM |  |
| CCCN(CCC)C1CCc2ccc3[nH]ccc3c2C1 (stereo not given) |  | 0.039 µM |  |  |  |  |
